Reference: ChEMBL document CHEMBL1151801, “Synthesis of new indeno[1,2-e]pyrimido[4,5-b][1,4]diazepine-5,11-diones as potential antitumor agents” (2008)

How the values were obtained:
Format in all cases: functional
[1] = system: HT-29; test: Antitumor activity against human HT-29 cells after 48 hrs by SRB assay; settings: HT-29, 48 h
Method in brief: (§1)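 NCI in vitro human tumor cell line screen. Cells were exposed continuously to compound for 48 h at five concentration levels (100, 10, 1.0, 0.1 and 0.01). Growth was estimated by sulforhodamine B protein staining. GI50 is the concentration giving a 50% reduction in net protein increase relative to control cells over the incubation.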

[2] = system: TK-10; test: Antitumor activity against human TK10 cells after 48 hrs by SRB assay; settings: TK-10, 48 h
Method in brief: (§2)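 NCI in vitro human tumor cell line screen. Continuous 48 h drug exposure at five concentrations (100, 10, 1.0, 0.1 and 0.01 µM). Cell growth estimated by sulforhodamine B protein staining. GI50 defined as the concentration giving 50% reduction in net protein increase versus control cells over the incubation.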

[3] = system: SK-MEL-5; test: Antitumor activity against human SK-MEL-5 cells after 48 hrs by SRB assay; settings: SK-MEL-5, 48 h; method in brief: as §1
[4] = system: LOX IMVI; test: Antitumor activity against human LOXIMVI cells after 48 hrs by SRB assay; method in brief: as §1
[5] = system: NCI-H322M; test: Antitumor activity against human NCI-H322M cells after 48 hrs by SRB assay; settings: for CC50: read-out: LC50 (the source's name); method in brief: as §1
[6] = system: KM12; test: Antitumor activity against human KM12 cells after 48 hrs by SRB assay; settings: KM12, 48 h; for CC50: read-out: LC50 (the source's name); method in brief: as §1
[7] = system: NCI/ADR-RES; test: Antitumor activity against human NCI/ADR-RES cells after 48 hrs by SRB assay; method in brief: as §1
[8] = system: RXF 393; test: Antitumor activity against human […] cells after 48 hrs by SRB assay; settings: RXF 393, 48 h; method in brief: as §1
[9] = system: OVCAR-5; test: Antitumor activity against human OVCAR5 cells after 48 hrs by SRB assay; settings: OVCAR-5, 48 h; method in brief: as §1
[10] = system: OVCAR-4; test: Antitumor activity against human OVCAR4 cells after 48 hrs by SRB assay; settings: OVCAR-4, 48 h; for CC50: read-out: LC50 (the source's name); method in brief: as §1
[11] = system: U-251; test: Antitumor activity against human U251 cells after 48 hrs by SRB assay; settings: U-251, 48 h; for CC50: read-out: LC50 (the source's name); method in brief: as §2
[12] = system: M14; test: Antitumor activity against human M14 cells after 48 hrs by SRB assay; settings: M14, 48 h; method in brief: as §1
[13] = system: MCF7; test: Antitumor activity against human MCF7 cells after 48 hrs by SRB assay; settings: MCF7, 48 h; method in brief: as §1
[14] = Antitumor activity against human Hs 578T cells after 48 hrs by SRB assay; settings: for CC50: read-out: LC50 (the source's name); method in brief: as §1
[15] = system: BT-549; test: Antitumor activity against human BT549 cells after 48 hrs by SRB assay; settings: BT-549, 48 h; for CC50: read-out: LC50 (the source's name); method in brief: as §1
[16] = system: SNB-19; test: Antitumor activity against human SNB19 cells after 48 hrs by SRB assay; settings: SNB-19, 48 h; method in brief: as §1
[17] = system: UACC-62; test: Antitumor activity against human UACC62 cells after 48 hrs by SRB assay; settings: UACC-62, 48 h; method in brief: as §2
[18] = system: SK-MEL-28; test: Antitumor activity against human SK-MEL-28 cells after 48 hrs by SRB assay; settings: SK-MEL-28, 48 h; method in brief: as §1
[19] = system: Malme-3M; test: Antitumor activity against human MALME-3M cells after 48 hrs by SRB assay; method in brief: as §1
[20] = read-out: LC50 (the source's name)

## CSc1nc2c(c(=O)[nH]1)NC1=C(C(=O)c3ccccc31)C(c1ccc(F)cc1)N2 (stereo unspecified)
[1]
  GI50: 3.36 µM
  LC50: 35.1 µM
[2]
  GI50: 12.9 µM
[2]; [20]
  CC50: > 100 µM
[3]
  GI50: 6.13 µM
[3]; [20]
  CC50: > 100 µM
[4]
  GI50: 8.78 µM
[4]; [20]
  CC50: 95.2 µM
[5]
  GI50: 13.9 µM
  CC50: > 100 µM
[6]
  GI50: 3.77 µM
  CC50: 39.5 µM
[7]
  GI50: 6.42 µM
  LC50: > 100 µM
[8]
  GI50: 14.5 µM
[8]; [20]
  CC50: 92.8 µM
[9]
  GI50: 17.7 µM
[9]; [20]
  CC50: 95.6 µM
[10]
  GI50: 15.4 µM
  CC50: > 100 µM
[11]
  GI50: 5.43 µM
  CC50: 48.6 µM
[12]
  GI50: 6.29 µM
[12]; [20]
  CC50: > 100 µM
[13]
  GI50: 5.18 µM
  LC50 (concentration causing 50% net cell kill): > 100 µM
[14]
  GI50: 5.85 µM
  CC50: > 100 µM
[15]
  GI50: 8.5 µM
  CC50: > 100 µM
[16]
  GI50: 15.9 µM
[16]; [20]
  CC50: > 100 µM
[17]
  GI50: 3.04 µM
[17]; [20]
  CC50: > 100 µM
[18]
  GI50: 9.03 µM
[18]; [20]
  CC50: > 100 µM
[19]
  GI50: 19.6 µM
[19]; [20]
  CC50: > 100 µM

## CSc1nc2c(c(=O)[nH]1)NC1=C(C(=O)c3ccccc31)C(c1ccccc1)N2 (stereo unspecified)
[1]
  GI50: 2.97 µM
  LC50: > 100 µM
[5]
  GI50: 13.5 µM
  CC50: > 100 µM
[6]
  GI50: 2.27 µM
  CC50: > 100 µM
[7]
  GI50: 4.54 µM
  LC50: > 100 µM
[10]
  GI50: 5.62 µM
  CC50: > 100 µM
[11]
  GI50: 3.52 µM
  CC50: > 100 µM
[13]
  GI50: 2.4 µM
  LC50 (concentration causing 50% net cell kill): > 100 µM
[14]
  GI50: 2.1 µM
  CC50: > 100 µM
[15]
  GI50: 5.35 µM
  CC50: > 100 µM
